In ChEMBL document CHEMBL1152819, “Evaluation of hexadecyloxypropyl-9-R-[2-(Phosphonomethoxy)propyl]- adenine, CMX157, as a potential treatment for human immunodeficiency virus type 1 and hepatitis B virus infections” (Antimicrob Agents Chemother, 2007):

Legend:
[1] = tested on: Human immunodeficiency virus 1; assay: Antiviral activity against HIV1 in human MT2 cells; type: functional, organism-based
Outline: (§1)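 MT-2 cells in RPMI 1640 with 10% FBS and 10 mM HEPES, infected with HIV-1 LAI at MOI 0.001 TCID50/cell. Incubated with threefold serial dilutions, three wells per dilution. EC50 taken as the concentration inhibiting p24 antigen production by 50%.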

[2] = tested on: Human immunodeficiency virus 1; assay: Antiviral activity against HIV1 LAI in human MT2 cells assessed as inhibition of p24 antigen production by ELISA; type: functional, organism-based; details: Human immunodeficiency virus 1, LAI; outline: as §1

EC50 [1] | EC50 [2] | Structure (SMILES)
0.02 nM |  | CCCCCCCCCCCCCCCCOCCCOP(=O)(O)COCCn1cnc2c(N)nc(N)nc21
 | 7 nM | CCCCCCCCCCCCCCCCOCCCOP(=O)(O)CO[C@H](CO)Cn1cnc2c(N)ncnc21
